Assay results from ChEMBL document CHEMBL1149336, “Fumarranol, a rearranged fumagillin analogue that inhibits angiogenesis in vivo” (J Med Chem, 2006).
pIC50: −log10 of the molar value. Active and inactive are the calls of the source. The calls are words filed in the database; no cut-off is given here.

Columns and labels:
AEC [1] = assay: Antiproliferative activity against BAEC at 100 uM; format: functional, cell-based; conditions: Bos taurus
[2] = target: Methionine aminopeptidase 2 (Homo sapiens) (UniProt P50579); assay: Inhibition of human MetAP2 at 100 uM
Mus musculus [3] = assay: Inhibition of VEGF and FGF-stimulated angiogenesis in mouse at 30 mg/kg by Matrigel plug assay; format: functional, organism-based; set-up: dose 30 mg/kg
Method in brief: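 Mice received subcutaneous matrigel containing VEGF and basic FGF, with the agent dosed at 30 mg/kg/day. After 10 days, vessel ingrowth into the plug was judged by the plug's red colour and by MAS-trichrome staining of matrigel slices to visualize blood vessels.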

AEC [4] = assay: Antiproliferative activity against BAEC; conditions: Bos taurus
Mus musculus [5] = assay: Ulceration in mouse at 30 mg/kg; format: functional, organism-based; set-up: dose 30 mg/kg
Mus musculus [6] = assay: Ulceration in mouse at 90 mg/kg; format: functional, organism-based; set-up: dose 90 mg/kg
Method in brief: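 Mice in the VEGF/bFGF matrigel-plug study were dosed at 90 mg/kg/day and their skin was inspected for ulceration.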

Mus musculus [7] = assay: Inhibition of VEGF and FGF-stimulated angiogenesis in mouse at 90 mg/kg by Matrigel plug assay; format: functional, organism-based; set-up: dose 90 mg/kg
Method in brief: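 Matrigel with VEGF and basic FGF injected subcutaneously into mice and left 10 days while new vessels grew in. Compound given at 90 mg/kg/day. Vessel ingrowth was judged by the red colour of the plug and by MAS-trichrome staining of plug slices.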

Sequence of Methionine aminopeptidase 2 (Homo sapiens) (P50579 2-478 limits assumed): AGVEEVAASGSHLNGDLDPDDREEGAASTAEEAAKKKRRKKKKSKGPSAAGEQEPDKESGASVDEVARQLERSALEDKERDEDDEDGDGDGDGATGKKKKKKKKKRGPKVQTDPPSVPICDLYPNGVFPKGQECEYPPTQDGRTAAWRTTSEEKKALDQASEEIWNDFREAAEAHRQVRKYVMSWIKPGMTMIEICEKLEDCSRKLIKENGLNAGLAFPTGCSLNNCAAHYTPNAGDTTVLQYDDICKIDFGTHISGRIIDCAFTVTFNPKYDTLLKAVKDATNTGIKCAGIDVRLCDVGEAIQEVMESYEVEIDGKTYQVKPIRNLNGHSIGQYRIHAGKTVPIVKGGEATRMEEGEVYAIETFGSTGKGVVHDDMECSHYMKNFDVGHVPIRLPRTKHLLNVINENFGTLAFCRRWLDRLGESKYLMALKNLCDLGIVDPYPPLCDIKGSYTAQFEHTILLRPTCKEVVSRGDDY

CO[C@]12C(=O)CC[C@@]1(CN1C(=O)c3ccccc3C1=O)C2[C@@]1(C)O[C@@H]1CC=C(C)C (stereo not given in full)
Activity (AEC [1]): inactive | Activity [2]: inactive

CO[C@@]12C([C@@]3(C)O[C@@H]3CC=C(C)C)[C@]1(CO)CC[C@H]2O (stereo not given in full)
Activity (AEC [1]): inactive | Activity [2]: inactive

CCOC(=O)CCCC/C=C/C[C@H]1O[C@]1(C)C1[C@]2(CO)CCC(=O)[C@]12OC (stereo not given in full)
Activity (AEC [1]): inactive | Activity [2]: inactive

COC[C@@]12CCC(=O)[C@]1(OC)C2[C@@]1(C)O[C@@H]1CC=C(C)C (stereo not given in full)
Activity (AEC [1]): inactive | Activity [2]: inactive

CO[C@@H]1[C@H](OC(=O)NC(=O)CCl)CC[C@]2(CO2)[C@H]1[C@@]1(C)O[C@@H]1CC=C(C)C [O-CHLOROACETYLCARBAMOYLFUMAGILLOL]
Activity (Mus musculus [3]): Active | pIC50 (AEC [4]): 10.43 | Activity (Mus musculus [5]): Active

CO[C@]12C(=O)CC[C@@]1(CO)C2C(C)CCC=C(C)C (stereo not given in full)
pIC50 (AEC [4]): 5.40

CO[C@]12C(=O)CC[C@@]1(CO)[C@H]2/C(C)=C/CC=C(C)C
pIC50 (AEC [4]): 5.75

CO[C@@H]1C(=O)CC[C@](O)(C=O)[C@H]1[C@@]1(C)O[C@@H]1CC=C(C)C [FUMAGALONE]
pIC50 (AEC [4]): 7.28

CO[C@]12C(=O)/C(=C/c3ccco3)C[C@@]1(CO)C2[C@@]1(C)O[C@@H]1CC=C(C)C (stereo not given in full)
Activity (AEC [1]): inactive | Activity [2]: inactive

CO[C@]12C(=O)CC[C@@]1(CO)C2[C@@]1(C)O[C@@H]1CC=C(C)C (stereo not given in full) [FUMARRANOL]
Activity (Mus musculus [6]): inactive | pIC50 (AEC [4]): 7.47 | Activity (Mus musculus [7]): Active

CO[C@]12C(=O)CC[C@@]1(C=O)C2[C@@]1(C)O[C@@H]1CC=C(C)C (stereo not given in full)
pIC50 (AEC [4]): 6.43
